Assay results published in ChEMBL document CHEMBL5370613, “Phenyl dialkynylcarbinols, a Bioinspired Series of Synthetic Antitumor Acetylenic Lipids” (J Med Chem, 2023).
The source made the active and inactive calls. The calls are words filed in the database; no cut-off is given here.

What was measured:
U2OS [1] = assay: Induction of ER stress in human U2OS cells expressing Ub-G76V-YFP substrate assessed as inhibition of ubiquitin-proteasome system by measuring increase in […]-positive cells at 1 uM incubated for 4 hrs by flow cytometry analysis relative to control; type: functional; parameters: scale not given: the % may be the effect or the level left
Summary of the method: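 U2OS stably expressing Ub-G76V-YFP treated 4 h at 1 μM in complete medium (50 nM bortezomib as reference); trypsinised, fixed in 2% PFA, ≥32 000 cells acquired by flow cytometry; YFP-positive gate set on untreated cells.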

[2] = Tmax in female CD-1 mouse at 5 mg/kg, po measured for 480 mins by LC-MS/MS analysis; type: ADME, organism-based; details: in vivo
Summary of the method: (§1)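 Female (IP, SC, PO) or male (PO) CD-1 mice received 5 mg/kg in 10% Kolliphor EL vehicle, 3 mice per time point. Plasma was sampled at 5, 15, 30, 60, 120, 360 and 480 min, acetonitrile-extracted and quantified by LC-MS/MS against a calibration in extracted plasma. Tmax was the time of the observed maximum concentration.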

[3] = Cmax in male CD-1 mouse at 5 mg/kg, iv measured for 480 mins by LC-MS/MS analysis; type: ADME, organism-based; parameters: time 480 min, dose 5 mg/kg, route iv; details: in vivo
Summary of the method: (§2)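 Female (or male, as per line) CD-1 mice, 3 per time point, given a single 5 mg/kg dose in 10% Kolliphor EL in saline (injections) or water (oral). Blood sampled 5–480 min; plasma extracted with CH₃CN and quantified by LC-MS/MS (ESI+, m/z 251.20) against a calibration curve in extracted plasma; parameters by non-compartmental analysis.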

[4] = Volume of distribution at steady state in female CD-1 mouse at 5 mg/kg, iv measured for 480 mins by LC-MS/MS analysis; type: ADME, organism-based; details: in vivo, read-out: Vdss
Summary of the method: (§3)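 CD-1 mice (female for all routes, male for IV and PO) were dosed at 5 mg/kg in 10% Kolliphor EL in saline (injections) or water (oral), 3 mice per time point. Blood was taken at 5–480 min, and plasma was extracted with acetonitrile. LC-MS/MS positive ESI, m/z 251.20. Parameters came from non-compartmental analysis with a plasma calibration curve.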

U2OS [5] = assay: Activation of unfolded protein response in human U2OS cells assessed as reduction in full length ATF6 at 1 uM incubated for 2 to 6 hrs by immunoblotting analysis; type: functional, cell-based; details: time 2-6 hrs
Summary of the method: (§4)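 U2OS cells in complete growth medium treated at 1 μM for the indicated times, with 50 μM z-VAD-fmk added 1 h beforehand where stated; lysed in SDS buffer (Tris-HCl pH 6.8, 4% SDS) and immunoblotted, detected with HRP secondary antibodies and chemiluminescence.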

[6] = Toxicity in Balb/c mouse assessed as reduction in body weight at 2 to 5 mg/kg, iv administered 3 times per week and measured for 3 weeks; type: organism-based; details: in vivo, 504 h, dose 2-5 mg/kg
Summary of the method: (§5)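 Female adult Balb/c mice, 6 per group, received IV injections 3 times weekly for 3 weeks at 2, 5 or 10 mg/kg. Dosing solutions were 0.4, 1 and 2 mg/mL in saline with 10% Cremophor, given at 5 mL/kg, with IP substitution when IV was impossible. Mice were weighed thrice weekly and observed daily, with necropsy at endpoint.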

U2OS [7] = assay: Induction of apoptosis in human U2OS cells assessed as PARP-1 cleavage at 1 uM incubated for 12 hrs in presence of z-VAD-fmk by immunoblot analysis; type: functional, cell-based
Summary of the method: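 U2OS cells were pre-incubated 1 h with z-VAD-fmk at 50 μM, then treated 12 h with 1 μM in complete medium. Whole-cell extracts were made in SDS lysis buffer (120 mM Tris-HCl pH 6.8, 20% glycerol, 4% SDS). Caspase-dependent PARP-1 cleavage fragment was detected by immunoblot with HRP secondaries and chemiluminescence.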

U2OS [8] = assay: Cytotoxicity against human U2OS cells with HSD17B11 knockout complemented with GFP assessed as cell viability at 1 uM incubated for 72 hrs by SRB assay relative to control; type: functional; details: read-out: Activity
Summary of the method: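 U2OS HSD17B11-KO cells stably complemented with GFP, HSD17B11-GFP or HSD17B13-GFP, exposed to 1 μM compound for 72 h in complete medium; viability read by SRB assay, in three independent experiments.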

U2OS [9] = assay: Activation of unfolded protein response in human U2OS cells assessed as increase in IRE1alpha autophosphorylation at S724 residue at 1 uM incubated for 2 to 6 hrs by immunoblotting analysis; type: functional, cell-based; details: time 2-6 hrs; summary of the method: as §4
U2OS [10] = assay: Induction of ER stress in human U2OS cells expressing ER-moxGFP and Mito-mCherry assessed as vacuolization at 1 uM measured after 4 hrs by fluorescence microscopic analysis; type: functional, cell-based
Summary of the method: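 U2OS stably co-expressing ER-moxGFP and Mito-mCherry, seeded on glass-bottom dishes in phenol red-free L-15 medium with 10% FBS, treated with 1 μM; z-stacks acquired over time on a 3D-SIM super-resolution microscope, shown as max-intensity projections.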

U2OS [11] = assay: Induction of ER stress in human U2OS cells expressing Ub-G76V-YFP substrate assessed as inhibition of ubiquitin-proteasome system by measuring increase in substrate accumulation at 1 uM incubated for 4 hrs by fluorescence microscopy; type: functional, cell-based
Summary of the method: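 U2OS cells stably expressing the Ub-G76V-YFP proteasome substrate, seeded the day before, were exposed 4 h to 1 μM in complete DMEM/10% FBS. Reporter accumulation was imaged by fluorescence microscopy.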

[12] = Toxicity in Balb/c mouse assessed as reduction in body weight at 10 mg/kg, iv administered 3 times per week and measured on day 10; type: organism-based; details: in vivo, 240 h, time 10 day; summary of the method: as §5
U2OS [13] = assay: Induction of apoptosis in human U2OS cells assessed as cellular fragmentation; type: functional, cell-based
[14] = Tmax in male CD-1 mouse at 5 mg/kg, po measured for 480 mins by LC-MS/MS analysis; type: ADME, organism-based; details: in vivo; summary of the method: as §1
[15] = Toxicity in Balb/c mouse assessed as deteriorated health state with shaggy coat and diarrhea at 10 mg/kg, iv administered 3 times per week and measured on day 15; type: organism-based; details: in vivo, 360 h, time 15 day; summary of the method: as §5
[16] = Clearance in female CD-1 mouse at 5 mg/kg, sc measured for 480 mins by LC-MS/MS analysis; type: ADME, organism-based; details: in vivo; summary of the method: as §2
[17] = Cmax in female CD-1 mouse at 5 mg/kg, po measured for 480 mins by LC-MS/MS analysis; type: ADME, organism-based; parameters: dose 5 mg/kg, time 480 min, route po; details: in vivo; summary of the method: as §2
U2OS [18] = assay: Activation of unfolded protein response in human U2OS cells assessed as decrease in full length ATF6 at 1 uM incubated for 12 hrs in presence of z-VAD-fmk by immunoblotting analysis; type: functional, cell-based; summary of the method: as §4
[19] = Clearance in male CD-1 mouse at 5 mg/kg, po measured for 480 mins by LC-MS/MS analysis; type: ADME, organism-based; details: in vivo; summary of the method: as §2
[20] = Volume of distribution in elimination phase in female CD-1 mouse at 5 mg/kg, po measured for 480 mins by LC-MS/MS analysis; type: ADME, organism-based; details: in vivo, read-out: Vz/F; summary of the method: as §3
[21] = Half life in female CD-1 mouse at 5 mg/kg, po measured for 480 mins by LC-MS/MS analysis; type: ADME, organism-based; details: in vivo; summary of the method: as §2
[22] = Half life in male CD-1 mouse at 5 mg/kg, po measured for 480 mins by LC-MS/MS analysis; type: ADME, organism-based; details: in vivo; summary of the method: as §2
[23] = Volume of distribution in elimination phase in female CD-1 mouse at 5 mg/kg, ip measured for 480 mins by LC-MS/MS analysis; type: ADME, organism-based; details: in vivo, read-out: Vz/F; summary of the method: as §3

With C#C[C@H](O)C#Cc1ccc(CCCCCCCC)cc1 the Activity (U2OS [1]) was 87.5%, the Tmax [2] was 5 min and the Cmax [3] was 7 µM. For the same compound, the Vd [4] was 1.5 L/kg, the Activity (U2OS [5]) was “Active” and the Activity [6] was “Non-Toxic”. The Activity (U2OS [7]) was “inactive”, the viability at 1 µM (U2OS [8]) was 90% and the Activity (U2OS [9]) was “Active”. The Activity (U2OS [10]) was “Active”, the Activity (U2OS [11]) was “Active” and the Activity [12] was “Toxic”. The Activity (U2OS [13]) was “Active”, the Tmax [14] was 15 min and the Activity [15] was “Toxic”. The CL/F [16] was 675 mL/min/kg, the Cmax [17] was 200 nM and the Activity (U2OS [18]) was “Active”. For the same compound, the CL/F [19] was 1760 mL/min/kg, the Vd/F [20] was 69.4 L/kg and the half-life [21] was 33 min. For the same compound, the half-life [22] was 38 min and the Vd/F [23] was 34.4 L/kg.
